Source: ChEMBL document CHEMBL4431370, “Novel tricyclic poly (ADP-ribose) polymerase-1/2 inhibitors with potent anticancer chemopotentiating activity: Design, synthesis and biological evaluation” (Bioorg Med Chem, 2016)

Key:
[1] = biological target: T1, Poly [ADP-ribose] polymerase 1 (Homo sapiens, UniProt P09874); assay: Inhibition of PARP-1 (unknown origin) after 1 hr in presence of NAD+/biotinylated NAD+/slDNA by ELISA
MDA-MB-468 [2] = assay: Growth inhibition of human MDA-MB-468 cells at 100 uM after 72 hrs by SRB assay; assay type: functional; settings: for inhibition of growth at 100 µM: Homo sapiens, MDA-MB-468, 72 h, read-out: GI
Summary of the method: (§1)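 SRB read-out on adherent cells seeded in 96-well plates. Single-agent exposure at 100 μM for 72 h. Cells fixed in trichloroacetic acid for 1 h at 4 °C, stained with 0.4% (w/v) SRB for 20 min at room temperature, washed with 1% acetic acid. Bound dye solubilized in 10 mM Tris, absorbance read at 540 nm. Percent proliferation inhibition reported; means of two independent experiments.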

[3] = biological target: Poly [ADP-ribose] polymerase 2 (Homo sapiens, UniProt Q9UGN5); assay: Inhibition of PARP-2 (unknown origin) after 1 hr in presence of NAD+/biotinylated NAD+/slDNA by ELISA
Poly [ADP-ribose] polymerase 2, sequence (Q9UGN5 whole entry): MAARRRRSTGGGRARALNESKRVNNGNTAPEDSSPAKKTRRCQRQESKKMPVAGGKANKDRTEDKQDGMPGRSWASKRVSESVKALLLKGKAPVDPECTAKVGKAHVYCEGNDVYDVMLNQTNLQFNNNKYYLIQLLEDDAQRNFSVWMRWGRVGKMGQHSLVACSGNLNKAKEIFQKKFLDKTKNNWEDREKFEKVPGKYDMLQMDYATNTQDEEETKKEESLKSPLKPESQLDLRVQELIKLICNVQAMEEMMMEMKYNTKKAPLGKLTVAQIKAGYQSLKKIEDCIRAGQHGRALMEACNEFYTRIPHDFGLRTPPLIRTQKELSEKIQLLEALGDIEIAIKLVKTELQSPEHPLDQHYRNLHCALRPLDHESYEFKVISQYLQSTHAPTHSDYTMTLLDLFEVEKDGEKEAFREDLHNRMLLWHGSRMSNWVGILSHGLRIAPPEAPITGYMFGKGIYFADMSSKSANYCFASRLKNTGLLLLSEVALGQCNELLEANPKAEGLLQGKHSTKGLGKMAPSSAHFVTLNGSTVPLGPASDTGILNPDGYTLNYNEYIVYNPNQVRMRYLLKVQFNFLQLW

SW-620 [4] = assay: Growth inhibition of human SW620 cells at 100 uM after 72 hrs by SRB assay; assay type: functional; settings: for inhibition of growth at 100 µM: Homo sapiens, SW-620, 72 h, read-out: GI; summary of the method: as §1
SW-620 [5] = assay: Growth inhibition of human SW620 cells after 72 hrs by SRB assay; assay type: functional, cell-based
MDA-MB-468 [6] = assay: Growth inhibition of human MDA-MB-468 cells after 72 hrs by SRB assay; assay type: functional, cell-based
[7] = biological target: T1, Poly [ADP-ribose] polymerase 1; assay: Inhibition of PARP-1 (unknown origin) at 100 nM after 1 hr in presence of NAD+/biotinylated NAD+/slDNA by ELISA
Summary of the method: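 Histone-coated wells (20 μg/mL in PBS pH 7.4, 4 °C overnight). Reaction buffer 50 mM Tris, 2 mM MgCl2, pH 8.0, with 100 μM NAD+, 25 μM biotinylated NAD+ and 200 nM slDNA. Started with PARP-1 (50 ng/well), 1 h at 30 °C. Detection by streptavidin-HRP for 30 min at 30 °C, then H2O2/luminol in citrate buffer pH 5.4, luminescence read. Inhibition % = (control−treated)/control ×100.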

[8] = biological target: T1, Poly [ADP-ribose] polymerase 1; settings: A549
[9] = biological target: T1, Poly [ADP-ribose] polymerase 1
[10] = biological target: T1, Poly [ADP-ribose] polymerase 1; settings: MDA-MB-468

T1 sequence (P09874 whole entry): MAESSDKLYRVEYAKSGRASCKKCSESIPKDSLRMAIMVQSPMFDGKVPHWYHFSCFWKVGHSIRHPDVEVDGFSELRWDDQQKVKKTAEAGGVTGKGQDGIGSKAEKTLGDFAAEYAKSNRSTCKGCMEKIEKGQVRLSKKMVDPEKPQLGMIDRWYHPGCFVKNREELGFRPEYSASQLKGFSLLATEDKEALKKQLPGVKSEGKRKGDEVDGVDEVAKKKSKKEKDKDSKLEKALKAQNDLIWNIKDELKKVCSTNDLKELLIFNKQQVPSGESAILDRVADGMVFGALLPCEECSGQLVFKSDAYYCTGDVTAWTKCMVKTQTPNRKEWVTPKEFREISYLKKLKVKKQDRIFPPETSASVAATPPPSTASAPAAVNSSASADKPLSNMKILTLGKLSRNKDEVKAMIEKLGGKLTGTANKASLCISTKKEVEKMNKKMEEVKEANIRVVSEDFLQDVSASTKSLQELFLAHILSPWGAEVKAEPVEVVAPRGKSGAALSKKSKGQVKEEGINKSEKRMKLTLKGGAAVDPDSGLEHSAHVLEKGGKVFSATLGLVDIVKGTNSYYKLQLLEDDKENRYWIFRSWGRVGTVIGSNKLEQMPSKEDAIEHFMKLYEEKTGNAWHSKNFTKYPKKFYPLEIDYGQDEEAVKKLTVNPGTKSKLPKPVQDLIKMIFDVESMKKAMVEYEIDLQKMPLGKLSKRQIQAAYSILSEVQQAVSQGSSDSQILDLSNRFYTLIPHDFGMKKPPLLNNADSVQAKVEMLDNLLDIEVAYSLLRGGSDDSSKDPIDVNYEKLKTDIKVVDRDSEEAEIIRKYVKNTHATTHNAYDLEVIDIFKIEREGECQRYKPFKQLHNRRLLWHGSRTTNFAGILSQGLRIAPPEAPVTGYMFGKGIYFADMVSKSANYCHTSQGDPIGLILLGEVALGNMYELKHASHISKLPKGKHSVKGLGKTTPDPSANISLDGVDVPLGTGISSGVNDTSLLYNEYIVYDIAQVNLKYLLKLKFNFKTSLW

Compound	IC50 [1]	inhibition of growth at 100 µM (MDA-MB-468 [2])	inhibition of growth at 100 µM (SW-620 [4])	also measured
O=C1NCCn2c(-c3ccc(CN4CCCC4)cc3)nc3cncc1c32	20 nM	–	–	–
CC(C)N1CCC(c2nc3cncc4c3n2CCNC4=O)CC1	92 nM	–	–	–
CCNCc1ccc(-c2nc3cncc4c3n2CCNC4=O)cc1	11 nM	82%	94%	IC50 [3]: 9.9 nM; EC50 (SW-620 [5]; Homo sapiens, SW-620, 72 h): 23600 nM; EC50 (MDA-MB-468 [6]; Homo sapiens, MDA-MB-468, 72 h): 4600 nM
O=C1NCCn2c(C3CCN(C(=O)c4ccc(Cl)cc4)CC3)nc3cncc1c32	–	–	–	inhibition [7]: < 10%
CC(C)CN1CCC(c2nc3cncc4c3n2CCNC4=O)CC1	28 nM	53%	77%	IC50 [3]: 7.7 nM; EC50 (SW-620 [5]; Homo sapiens, SW-620, 72 h): 52600 nM; EC50 (MDA-MB-468 [6]; Homo sapiens, MDA-MB-468, 72 h): 18900 nM
O=C1NCCn2c(C3CCN(C(=O)c4ccccc4Cl)CC3)nc3cncc1c32	–	–	–	inhibition [7]: < 10%
O=C1NCCn2c(C3CCNCC3)nc3cncc1c32	54 nM	32%	25%	–
CN(C)Cc1ccc(-c2nc3cncc4c3n2CCNC4=O)cc1	28 nM	–	–	–
O=C1NCCn2c(-c3ccc(N4CCNCC4)cc3)nc3cncc1c32	20 nM	57%	15%	IC50 [3]: 5.5 nM; EC50 (MDA-MB-468 [6]; Homo sapiens, MDA-MB-468, 72 h): 94000 nM
O=C1NCCn2c(C3CCN(C(=O)c4ccccc4)CC3)nc3cncc1c32	–	–	–	inhibition [7]: < 10%
CC(C)NCc1ccc(-c2nc3cncc4c3n2CCNC4=O)cc1	58 nM	–	–	–
O=C1NCCn2c(-c3ccc(CN4CCCCC4)cc3)nc3cncc1c32	29 nM	–	–	–
C[C@]1(c2nc3c(C(N)=O)cccc3[nH]2)CCCN1 [VELIPARIB]	–	–	–	PF50 [8]: 1.5; PF50 [9]: 3.1; PF50 [10]: 1.2; growth inhibition (GI) (MDA-MB-468 [2]): 69%; growth inhibition (GI) (SW-620 [4]): 95%; EC50 (SW-620 [5]; sw-620): 27100 nM; EC50 (MDA-MB-468 [6]; mda-mb-468): 43000 nM
CC(C)(C)NCc1ccc(-c2nc3cncc4c3n2CCNC4=O)cc1	75 nM	–	–	–
CCCN1CCC(c2nc3cncc4c3n2CCNC4=O)CC1	19 nM	30%	41%	–
O=C1NCCn2c(-c3ccccc3)nc3cncc1c32	110 nM	–	–	–
CNCc1ccc(-c2nc3cncc4c3n2CCNC4=O)cc1	13 nM	71%	80%	IC50 [3]: 7.2 nM; EC50 (SW-620 [5]; Homo sapiens, SW-620, 72 h): 89000 nM; EC50 (MDA-MB-468 [6]; Homo sapiens, MDA-MB-468, 72 h): 81400 nM
O=C1NCCn2c(C3CCN(C(=O)C4CC4)CC3)nc3cncc1c32	–	–	–	inhibition [7]: < 10%
CC(=O)N1CCC(c2nc3cncc4c3n2CCNC4=O)CC1	–	–	–	inhibition [7]: < 10%
CN1CCN(c2ccc(-c3nc4cncc5c4n3CCNC5=O)cc2)CC1	139 nM	–	–	–
O=C1NCCn2c(C3CCN(Cc4ccccc4)CC3)nc3cncc1c32	103 nM	–	–	–
O=C1NCCn2c(C3CCN(C(=O)c4cccc(Cl)c4)CC3)nc3cncc1c32	–	–	–	inhibition [7]: < 10%
CCCCN1CCC(c2nc3cncc4c3n2CCNC4=O)CC1	21 nM	47%	67%	EC50 (SW-620 [5]; Homo sapiens, SW-620, 72 h): 95000 nM
